According to BindingDB's records for doi:10.1016/j.bmc.2008.10.090 (Virginia Polytechnic Institute and State University, 2009):

Experiments:
[1] = biological target: T1, Dual specificity protein phosphatase 1 (Mus musculus, UniProt P28563); test: Inhibition of histidine-tagged mouse MKP1 catalytic domain expressed in […]
T1 sequence (P28563 whole entry): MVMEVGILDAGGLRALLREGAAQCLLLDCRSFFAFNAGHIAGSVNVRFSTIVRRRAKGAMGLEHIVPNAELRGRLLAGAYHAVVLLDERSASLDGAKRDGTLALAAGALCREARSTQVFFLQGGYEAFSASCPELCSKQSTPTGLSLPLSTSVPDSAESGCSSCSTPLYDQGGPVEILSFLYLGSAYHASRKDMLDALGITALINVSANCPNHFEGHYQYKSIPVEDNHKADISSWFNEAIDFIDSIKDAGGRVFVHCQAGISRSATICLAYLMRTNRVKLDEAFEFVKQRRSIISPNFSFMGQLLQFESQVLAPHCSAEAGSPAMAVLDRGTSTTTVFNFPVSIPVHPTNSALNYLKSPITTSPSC

[2] = biological target: T2, M-phase inducer phosphatase 2 (Homo sapiens, UniProt P30305); test: Inhibition of histidine-tagged human recombinant Cdc25B catalytic domain expressed in Escherichia coli
T2 sequence (P30305 whole entry): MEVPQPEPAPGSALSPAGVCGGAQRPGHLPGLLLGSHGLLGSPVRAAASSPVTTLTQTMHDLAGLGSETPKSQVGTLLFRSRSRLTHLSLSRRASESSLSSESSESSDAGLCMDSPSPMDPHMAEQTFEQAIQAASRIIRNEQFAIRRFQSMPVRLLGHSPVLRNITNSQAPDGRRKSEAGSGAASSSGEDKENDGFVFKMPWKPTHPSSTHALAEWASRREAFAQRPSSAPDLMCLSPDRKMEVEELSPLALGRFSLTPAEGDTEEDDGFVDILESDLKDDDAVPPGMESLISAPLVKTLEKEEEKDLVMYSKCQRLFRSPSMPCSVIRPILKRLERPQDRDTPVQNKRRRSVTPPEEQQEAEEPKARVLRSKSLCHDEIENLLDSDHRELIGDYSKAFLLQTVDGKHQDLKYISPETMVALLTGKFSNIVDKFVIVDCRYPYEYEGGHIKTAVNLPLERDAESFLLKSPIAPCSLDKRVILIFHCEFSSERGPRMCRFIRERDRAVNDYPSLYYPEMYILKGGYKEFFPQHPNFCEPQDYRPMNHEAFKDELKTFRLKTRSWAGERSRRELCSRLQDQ

[3] = biological target: T3, Dual specificity protein phosphatase 6 (Rattus norvegicus, UniProt Q64346); test: Inhibition of histidine-tagged rat recombinant MKP3 catalytic domain expressed in Escherichia coli BL21(DE3)
T3 sequence (Q64346 whole entry): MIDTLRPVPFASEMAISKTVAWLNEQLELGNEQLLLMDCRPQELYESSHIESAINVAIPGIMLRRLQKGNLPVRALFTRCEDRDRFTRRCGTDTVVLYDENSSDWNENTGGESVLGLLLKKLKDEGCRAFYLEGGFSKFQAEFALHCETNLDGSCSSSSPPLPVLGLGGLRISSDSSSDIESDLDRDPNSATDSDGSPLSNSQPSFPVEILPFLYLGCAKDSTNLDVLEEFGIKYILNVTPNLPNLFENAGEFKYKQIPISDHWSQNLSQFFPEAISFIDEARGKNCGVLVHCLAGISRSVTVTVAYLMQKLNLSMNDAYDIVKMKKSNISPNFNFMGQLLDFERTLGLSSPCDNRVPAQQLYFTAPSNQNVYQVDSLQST
Outline: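 Recombinant MKP-3 was expressed from a bacterial plasmid. Phosphatase activity was read from O-methyl fluorescein phosphate hydrolysis in a 25 μL final mixture, incubated 20 or 60 min at ambient temperature. Product fluorescence was read at excitation 485 nm and emission 530 nm. IC50 came from at least six inhibitor concentrations.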

| IC50 [1] | IC50 [2] | IC50 [3] | SMILES |
| --- | --- | --- | --- |
| > 50 µM | > 50 µM | > 50 µM | Cc1c(NCC=O)c(O)c2ccccc2c1O [2-(2-hydroxyethylamino)-3-methylnaphthalene-1,4-dione] |
| > 50 µM | > 50 µM | > 50 µM | O=CCNc1cc(O)c2ccccc2c1O [2-(2-hydroxyethylamino)naphthalene-1,4-dione] |
